Structures are written as SMILES. ≈ marks a conversion by molar mass, not a printed value. Calls of active or inactive are those of the source. The rule behind the calls is not given here. Some results are limits rather than exact numbers.

This note sets out measurements from ChEMBL document CHEMBL1144496, “Design, synthesis, and biological evaluation of novel iso-D-2',3'-dideoxy-3'-fluorothianucleoside derivatives” (Bioorg Med Chem, 2007).

The test system of data set [1] is Human T-cell leukemia virus type I. The data set can be described thus: Cytostatic activity against HTLV1 infected human MT4 lymphocyte. It is filed as functional. Put shortly:
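HTLV-1-infected human T-lymphocyte MT4 cells were exposed to compound at concentrations up to 100 μg/mL. Read-out was the 50% cytostatic concentration (CS50).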

Data set [2] concerns Human immunodeficiency virus 1. The data set can be described thus: Antiviral activity against HIV1 3B by CPE assay. The format is functional, organism-based. As to conditions: Human immunodeficiency virus 1, 3B.
Data set [3] deals with HeLa. Briefly: Cytotoxicity against human HeLa cells. It is filed as cell-based. A digest of the protocol:
(§1)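 Cytotoxicity was assessed on uninfected cells: Vero (African green monkey kidney) and HeLa (human cervical carcinoma). Compounds were tested up to 100 μg/mL, and the value was reported as CC50, the 50% cytotoxic concentration.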

The test system of data set [4] is Encephalomyocarditis virus. The data set can be described thus: Antiviral activity against encephalomyocarditis virus by CPE assay. As to conditions: Cardiovirus A. The format is functional, organism-based. Put shortly: (§2)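 Compounds were tested at concentrations up to 100 μg/mL, and antiviral activity was expressed as EC50. For the […] line, the virus was strain […]. Cell hosts named in the work were MT4 (HTLV-1-infected human T-lymphocytes), HeLa and Vero (African green monkey kidney) cells.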

The test system of data set [5] is Coxsackievirus B3. Briefly: Antiviral activity against coxsackie B virus type 3 by CPE assay. The format is functional, organism-based. As to conditions: Enterovirus B.
For data set [6], the system named is Vesicular stomatitis virus. Briefly: Antiviral activity against vesicular stomatitis virus by CPE assay. The format is functional, organism-based. Put shortly:
as §2

The subject of data set [7] is Vero. The data set can be described thus: Cytotoxicity against Vero cells. The format is cell-based. As to conditions: chlorocebus sabaeus. A digest of the protocol:
as §1

In data set [8] the test system is Human alphaherpesvirus 1. Briefly: Antiviral activity against HSV1 by CPE assay. It is filed as functional, organism-based. Put shortly: as §2
Data set [9] deals with Human alphaherpesvirus 2. The data set can be described thus: Antiviral activity against HSV2 by CPE assay. It is filed as functional, organism-based. A digest of the protocol:
as §2

For data set [10], the system named is Influenza A virus. It is filed as functional, organism-based. As to conditions: H1N1.
Data set [11] concerns Influenza A virus. The data set can be described thus: Antiviral activity against influenza virus type A H3N2. It is filed as functional, organism-based. A digest of the protocol:
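Influenza A viruses were H1N1 strain Taiwan and H3N2 strain Johannesburg. Compounds were tested for antiviral activity and cytotoxicity at concentrations up to 100 μg/mL.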

Data set [12] relates to Feline coronavirus. The data set can be described thus: Antiviral activity against Feline coronavirus WSU. It is filed as functional, organism-based. A digest of the protocol:
(§3)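 Feline virus strain WSU screened together with influenza A strains; test concentrations went up to 100 μg/mL, with antiviral activity and cytotoxicity both assessed.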

The test system of data set [13] is Feline infectious peritonitis virus. The data set can be described thus: Antiviral activity against FIP WSU. The format is functional. Put shortly:
as §3

Regarding `Nc1ncnc2c1ncn2[C@@H]1CS[C@H](CO)[C@H]1F`, in data set [1], the CS50 was >100 µg/mL. Moreover, the 50% effective concentration (EC50) in data set [2], in [4], in data set [5], in data set [6], in data set [8] and in data set [9] was > 100 µg/mL each time. The CC50 in data set [3] and in data set [7] was > 100 µg/mL in each case. In addition, the outcome in [10], in data set [11], in data set [12] and in [13] was inactive.

As to `Nc1ccn([C@@H]2CS[C@H](CO)[C@H]2F)c(=O)n1`, the CS50 in data set [1] is >100 µg/mL. Besides, the EC50 – broadly, the concentration at which the effect is half-maximal – in data set [2] was > 100 µg/mL; in data set [4], > 14.5 µg/mL; in [5] it was > 14.5 µg/mL; in [6], 9.43 µg/mL (≈ 38.4 µM); in data set [8], > 100 µg/mL; in data set [9] it was > 100 µg/mL. For the same molecule, the CC50 (as a rule, the concentration that lowers cell viability or growth by half) is 14.54 µg/mL (≈ 59.3 µM) in data set [3] and > 100 µg/mL in [7]. In addition, the result in data set [10], in [11], in [12] and in data set [13] was inactive.

`O=c1[nH]cnc2c1ncn2[C@H]1CC[C@@H](CO)O1` [DIDANOSINE]: the CS50 in data set [1] was >100 µg/mL. Moreover, the CC50 in [7] is > 10 µg/mL. The figures for the EC50 in data set [8] and in data set [9] were 0.17 µg/mL (≈ 0.72 µM) and 0.47 µg/mL (≈ 1.99 µM), respectively.

As to `NC(=O)c1ncn([C@@H]2O[C@H](CO)[C@@H](O)[C@H]2O)n1` [RIBAVIRIN], the CC50 in data set [3] was > 300 µg/mL. The EC50 in data set [4] amounted to 23.4 µg/mL (≈ 96 µM); in data set [5], 64.1 µg/mL (≈ 262 µM); in data set [6], 10.3 µg/mL (≈ 42.3 µM).

As to `O=c1ccn([C@@H]2CS[C@H](CO)[C@H]2F)c(=O)[nH]1`, the CS50 in [1] is >100 µg/mL. The EC50 in [2], in data set [4], in data set [5], in [6], in data set [8] and in data set [9] was > 100 µg/mL throughout. For the same molecule, the 50% cytotoxic concentration (CC50) in data set [3] and in [7] was > 100 µg/mL each time. Also, the outcome in data set [10], in data set [11], in data set [12] and in data set [13] was inactive.

With `Cc1cn([C@@H]2CS[C@H](CO)[C@H]2F)c(=O)[nH]c1=O`, in data set [1], the CS50 was >100 µg/mL. The EC50 in [2], in [4], in data set [5], in [6], in data set [8] and in data set [9] was > 100 µg/mL in each case. In addition, the CC50 in data set [3] and in [7] was > 100 µg/mL throughout. The outcome in data set [10], in data set [11], in data set [12] and in data set [13] was inactive.
